Source: ChEMBL document CHEMBL4513216, “Probing the Open Global Health Chemical Diversity Library for Multistage-Active Starting Points for Next-Generation Antimalarials” (ACS Infect Dis, 2020)

Experiment: Toxicity liver stage against HepG2, at 10uM
Type: cell-based
Design: test concentration 10 uM, cell line HepG2-A16-CD81EGFP
Conditions: human, HepG2-A16-CD81EGFP cells; read-out: INHIBITION
How it was run: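 Uninfected HepG2-A16-CD81EGFP cells, 3 × 10^3 per well, 1536-well, plated on prespotted compound at 10 μM final, parasite-free screening media added to match infected plates; puromycin 10 μM positive, DMSO 0.5% negative; run in parallel with 48 h PbLuc assay at 37 °C, 5% CO2; viability by CellTiter-Glo luminescence, normalized to controls.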

| Structure (SMILES) | cytotoxicity at 10 µM |
| --- | --- |
| CCCc1nnc2sc(CC3CN(Cc4ccccc4)CCO3)nn12 (stereo not drawn) | 5.3% |
| O=C([C@@H]1C[C@@H]2CCN(C3CCOCC3)C[C@H]2O1)N1CCOCC1 | 0.763% |
| Cc1cccc(CN(C(=O)CS(C)(=O)=O)C(C)C)c1 | 1.68% |
| N#Cc1ccc(OC2CCN(CC(=O)NCC(F)(F)F)CC2)cc1 | 11.9% |
| Cc1ccc(-c2ccnc(N3CCC4(CCO4)CC3)n2)c(C)n1 | 2.05% |
| O=C(c1ccoc1)N1CC[C@@H]2O[C@@H](COCc3ccccn3)CC[C@@H]21 | -71.1% |
| CC(C)N1CCO[C@H]2CN(C(=O)c3ccc(N(C)C)cc3)C[C@H]21 | 3.19% |
| c1ccc(-c2nc(CN3CCCCC3Cn3cncn3)co2)cc1 (stereo not drawn) | -14.4% |
| Cc1cc(C(=O)N2CCC3(CCNCC3)CC2)c2cccc(C)c2n1 | -15.6% |
| CN(C)c1ccc(CN2CCC(C(O)Cc3ccccc3)CC2)cn1 (stereo not drawn) | -1.29% |
| Cc1ccc(C(C(=O)NCCN2CCCCCC2)N(C)C)cc1 (stereo not drawn) | -3.12% |
| COc1ccccc1OCC(=O)Nc1ncccc1Cl | -3.61% |
| CCCN1C[C@@H]2CC[C@H]1CN(Cc1cccc(-n3cccn3)c1)C2 | -1.69% |
| CC(=O)N1CCCN(Cc2csc(-c3ncccn3)n2)CC1 | 7.08% |
| Cc1ccc([C@]2(O)CC[C@H]3CN(Cc4ccncc4)C[C@H]32)nc1 | -31.5% |
| O=C(c1cscn1)N1CCC2(CCCN(CCOc3ccccc3)C2)C1 (stereo not drawn) | 1.38% |
| COCC(=O)Nc1ccc(-c2noc([C@@H]3CCCN3C(C)C)n2)cn1 | 0.994% |
| O=C(CCCc1ccc(Cl)cc1)N1CCC(c2nnc[nH]2)CC1 | 18.3% |
| COc1ccc(-c2nnc([C@H]3CCN(CC(C)(C)C)C3)o2)cc1 | -3.43% |
| CCC[C@H]1CN(S(C)(=O)=O)C[C@@H]1NC(=O)Cc1ccc(OC)cc1 | 1.85% |
| O=C(C1CC=CC1)N1C[C@@H]2CN(Cc3ccsc3)CCO[C@@H]2C1 | -87.4% |
| COCC(O)CN1CCC(NC(=O)c2cscc2C)CC1 (stereo not drawn) | -4.51% |

| Structure (SMILES) | cytotoxicity at 10 µM |
| --- | --- |
| CCOc1cc(C)nc(N2CCN(C(=O)CN(C)C3CC3)CC2)n1 | 5.05% |
| Cc1nc(C2CCN(C(=O)c3cscn3)CC2)c2sccn12 | -5.16% |
| O=S(=O)(NCC1(O)CCOc2ccccc21)c1ccccc1Br (stereo not drawn) | 8.45% |
| Cc1ccc2c(c1)c(CNC(=O)C1CCCN(CC(N)=O)C1)nn2C (stereo not drawn) | -17.9% |
| Cc1nc2[nH]cnc(Nc3ccn(C)n3)c-2n1 | 18.2% |
| Cc1noc(C)c1C[S+]([O-])Cc1cn2cccc(C)c2n1 (stereo not drawn) | 2.14% |
| COc1cccc(-c2cnnc(N(C)CCC3CCCCO3)n2)c1 (stereo not drawn) | 12.7% |
| Fc1ccc(CN2CCC(c3nccnc3-n3ccnc3)CC2)cc1 | -0.259% |
| CC(C)(C)C(=O)Cn1nc(C2CC2)cc(C(F)(F)F)c1=O | -8.06% |
| C/C=C(\C)CN1C[C@H](c2cccc(OC)c2)[C@@H](N)C1 | 3.49% |
| Cc1n[nH]c(C)c1NC(=O)CN1CCCC1c1noc(C2CC2)n1 (stereo not drawn) | 2.94% |
| Cc1nc2c(c(=O)n1C)CN(C(=O)C1CCCN(CC(N)=O)C1)C2 (stereo not drawn) | -6% |
| CCOCCN1CCN(CC(=O)N2CCC2)CC1CC (stereo not drawn) | -2.15% |
| COc1ccnc(N2CCN(C(=O)c3csc(C(C)C)n3)CC2)n1 | -1.82% |
| O=C(Cn1cccn1)N1CCC(c2nnc(-c3ccsc3)o2)CC1 | 6.88% |
| Cc1nc(CN2CCCC2c2noc(C3CC3)n2)oc1C (stereo not drawn) | -8.13% |
| CCNC(=O)C1(Cc2cc(-c3ccc(C)cc3)no2)CCCN(C)C1 (stereo not drawn) | 7.9% |
| Cc1ncc(CC(=O)N2CCC3(CCC(=O)N(C4CC4)C3)CC2)c(=O)[nH]1 | -45.1% |
| CN(C)C(=O)CS(=O)(=O)Cc1ccn(-c2cccc(F)c2)n1 | 3.03% |
| Cc1ccc(-c2cn[nH]c2C2CCCN(c3cnccn3)C2)cc1 (stereo not drawn) | 73.6% |
| CC(c1nc(C2CC2)no1)N1CCN(CC(=O)N2CCOCC2)CC1 (stereo not drawn) | 6.75% |
